Published values collected from several papers.
Protocols differ between the studies behind these lines.
Organism: Acinetobacter baumannii
Effect on: microbial growth

`CN(C)c1nc(NC(=O)CNC(C)(C)C)c(O)c2c1C[C@H]1C[C@H]3[C@H](N(C)C)C(O)=C(C(N)=O)C(=O)[C@@]3(O)C(O)=C1C2=O.Cl` has an MIC of greater than 32 µg/mL (broth dilution; ATCC19606).
`CCCCC(=O)N1C(=O)/C(=C(/C)O)C(=O)C1CC(C)C` (centres unmarked) gave an MIC of greater than 200 µg/mL (ATCC19606).
`N=C(N)c1cccc(OCc2ccc(COc3cccc(C(=N)N)c3)cc2)c1` gave an MIC of greater than 200 µg/mL (broth dilution; ATCC17978).
For `O=C(O)c1ccc(-n2cc(/C=N/Nc3ccc(F)cc3)c(-c3ccc(F)cc3)n2)cc1`, the MIC was 25 µg/mL (ATCCBAA1605).
The MIC of `CN(C)c1cc(CNCC(C)(C)C)c(O)c2c1C[C@H]1C[C@H]3[C@H](N(C)C)C(O)=C(C(N)=O)C(=O)[C@@]3(O)C(O)=C1C2=O` is reported as 1 µg/mL (broth dilution; ATCC19606).
`O=C(O)c1ccc(-n2cc(/C=N/Nc3ccccc3F)c(-c3ccc4ccccc4c3)n2)cc1` gave an MIC of 25 µg/mL (ATCCBAA1605).
`CCCCCCC/C=C/C(=O)N1C(=O)/C(=C(/C)O)C(=O)C1CO` (centres unmarked) gave an MIC of greater than 200 µg/mL (ATCC19606).
For `CN(C)[C@@H]1C(O)=C(C(N)=O)C(=O)[C@@]2(O)C(O)=C3C(=O)c4c(cc5ccc(CN6CC(F)(F)C6)cc5c4O)C[C@H]3C[C@@H]12`, the MIC was 32 µg/mL (broth dilution; ATCC19606).
For `CCCNc1nc(N(C)C)c2c(c1O)C(=O)C1=C(O)[C@]3(O)C(=O)C(C(N)=O)=C(O)[C@@H](N(C)C)[C@@H]3C[C@@H]1C2.Cl.Cl`, the MIC was greater than 32 µg/mL (broth dilution; ATCC19606).
With `CC1(C)S[C@@H]2[C@H](NC(=O)C(C(=O)O)c3ccccc3)C(=O)N2[C@H]1C(=O)O` (some centres unmarked) the MIC was 44.3 µM (broth dilution).
For `CC(C)Oc1c(NC(=O)c2ccc(NC(=O)[C@H](CC(N)=O)NC(=O)c3ccc(NC(=O)c4ccc(C#N)cn4)cc3)cc2)ccc(C(=O)Nc2ccc(C(=O)O)cc2)c1O`, the MIC was 0.125 µg/mL (DSM30008).
The MIC of `O=[N+]([O-])c1ccc(O)c2ncccc12` is reported as 1.56 µM (19606).
For `CNC(C)C1CCC(N)C(OC2C(N)CC(N)C(OC3OCC(C)(O)C(NC)C3O)C2O)O1` (centres unmarked), the MIC was 0.5 µg/mL (broth dilution; ATCC19606).
With `CCCCCCC/C=C/C(=O)N1C(=O)/C(=C(\O)c2ccc(O)cc2)C(=O)C1CC(C)C` (centres unmarked) the MIC was greater than 200 µg/mL (ATCC19606).
With `NC1CCCCc2c1[nH]c1cc(Cl)c(Cl)cc21` (centres unmarked) the MIC was 8 µg/mL (broth dilution; ATCC19606).
`CN(C)[C@@H]1C(O)=C(C(N)=O)C(=O)[C@@]2(O)C(O)=C3C(=O)c4c(cc5ccc(CN(C)S(C)(=O)=O)cc5c4O)C[C@H]3C[C@@H]12` has an MIC of 32 µg/mL (broth dilution; ATCC19606).
The MIC of `O=C(Cc1cc(O)c(O)c(O)c1)NCCCCCCCC[P+](c1ccccc1)(c1ccccc1)c1ccccc1.[Br-]` is reported as greater than 32 µg/mL (broth dilution; ATCC19606; 18 h).
